Screens (PubChem BioAssay)
DNA FID counter – compounds displacing fluorescent DNA intercalator, primary screen, artefact control for HCV NS3 helicase inhibitor project, biochemical, FID fluorescence; 0.17% of 290,000 active; DNA fluorescent intercalator displacement; AID 1845, 2009; inhibition, % at 7.9 µM; in the data active = inhibition above about 37%;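 also: 0% = vehicle and 100% = reference compound; higher means more ethidium bromide displaced from hairpin DNA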
Wee1 stabilizer – Wee1 degradation inhibitors, primary screen, cell-based, HeLa, Wee1K328M-luciferase, luminescence | Wee1-like protein kinase (Homo sapiens), P30291 | HeLa Luc-Wee1K328M stability; 100% = proteasome inhibitor MG132 effect | reporter increase, % at 5 µM | 1.2% of 220,000 active | AID 1321, 2008;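 active = activation above the mean of all tested compounds plus 3 SD, set per screening run, cut at about 8.8% in these data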;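 also: cells exposed to compound for 20 h before luminescence read; 0% = DMSO alone and 100% = MG132 at 30 µM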
RBBP9 inh – human RBBP9 inhibitors, primary screen, biochemical, fluorescence polarization, FP-Rh probe, HTS; 0.2% of 220,000 active; recombinant RBBP9; inhibition, % at 7.94 µM;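 active = inhibition above the campaign mean of all tested compounds plus 3 SD, cut at about 14% in these data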;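 also: plate controls were DMSO wells with RBBP9 for no effect and wells lacking RBBP9 protein for full effect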
Target sequence (O75884 whole entry, looked up): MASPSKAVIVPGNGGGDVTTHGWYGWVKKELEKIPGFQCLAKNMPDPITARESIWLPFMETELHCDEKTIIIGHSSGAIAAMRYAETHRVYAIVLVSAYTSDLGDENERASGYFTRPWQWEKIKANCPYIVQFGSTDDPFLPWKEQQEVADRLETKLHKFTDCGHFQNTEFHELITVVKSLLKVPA
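Test system: recombinant human RBBP9; Timing: 30 min then 45 min, 25 °C; Detection: fluorescence polarization; Control set: RBBP9 with DMSO as uninhibited control, no-protein wells as full inhibition; Compound dosing: one concentration, 7.94 µM nominal, 0.794% DMSO; Probe or stimulus: FP-Rh activity-based probe, 375 nM before mixing.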
Rad51 HR inh – human RAD51 strand exchange inhibitors, primary screen, biochemical, fluorescence; DNA repair protein RAD51 homolog 1 (Homo sapiens), Q06609; 0.085% of 200,000 active; hRad51 DNA strand exchange, fluorescence dequenching; inhibition, % at 10 µM;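 active = inhibition above 40% at the single screening dose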;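 also: 0% = DMSO control wells and 100% = blanks with heterologous ssDNA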
Target sequence (Q06609 whole entry, looked up): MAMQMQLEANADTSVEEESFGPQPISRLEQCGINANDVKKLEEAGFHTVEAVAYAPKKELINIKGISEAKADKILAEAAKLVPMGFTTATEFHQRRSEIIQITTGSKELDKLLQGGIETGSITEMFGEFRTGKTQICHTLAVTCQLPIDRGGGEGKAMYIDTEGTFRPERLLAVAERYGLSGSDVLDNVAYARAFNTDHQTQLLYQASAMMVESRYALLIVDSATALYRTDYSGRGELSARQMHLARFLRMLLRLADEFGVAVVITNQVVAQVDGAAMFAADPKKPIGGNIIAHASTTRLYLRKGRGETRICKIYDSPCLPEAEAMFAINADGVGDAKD
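System: human Rad51 nucleoprotein filaments preassembled on unlabelled ssDNA. Reagent: labelled 47-mer dsDNA for strand exchange. Schedule: 30-min compound preincubation and 15-min exchange, both room temperature. Measured by: FRET fluorescence dequenching, excitation 485 nm, emission 520 nm. Read-out: Fluorescence-based percent inhibition, control- and blank-normalised. Benchmarks: plate controls and plate blanks.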
* hit, by the source's call; i = inactive; . = no result given. Rows were chosen to be rich in hits. Some 1.2% of all compounds tested hit in one or more screens of this group.

SMILES	DNA FID counter	Wee1 stabilizer	RBBP9 inh	Rad51 HR inh
COc1ccccc1/C=N/NC(=O)c1ccc(CN2C(=O)c3cccc4cccc2c34)cc1	-11.5	9.0*	-15.4	-8.6
COc1cccc(/C=C/C(=O)c2cccc([N+](=O)[O-])c2)c1OC	-0.7	-3.4	2.4	80.3*
COc1ccc(NC(=O)COC(=O)c2ccc([N+](=O)[O-])o2)cc1Cl	11.9	8.6	-3.4	-7.8
CC(C)N(C(C)C)S(=O)(=O)c1ccc(NN)nc1	-8.4	3.4	-8.0	43.2*
O=C(CSc1ncn[nH]1)N1CCN(S(=O)(=O)c2ccccc2)CC1	-6.2	10.8*	1.3	4.0
O=C(/C=C/c1ccco1)c1ccc(O)cc1	-23.4	-0.4	1.4	-9.8
COC(=O)c1cnc(N2CCOCC2)nc1C(F)(F)F	-1.2	10.3*	1.4	12.2
O=CN1CCN(C(=O)c2ccccc2Cl)CC1	-0.6	-0.1	2.6	.
CC(NC(=O)C1CCN(S(=O)(=O)N2CCC3(CC2)OCCO3)CC1)c1ccccc1 (configuration not stated)	-19.8	10.7*	-12.6	1.5
NC(=O)NC(=O)CC1S/C(=N/N=C2\CSC(=O)N2)NC1=O (configuration not stated)	2.8	-3.6	-4.7	-0.6
COc1ccc(OC)c(NC(=O)c2ccccc2NS(=O)(=O)c2cccc3cccnc23)c1	-14.8	0.6	-8.0	55.5*
C#CCOCCOCCOCCNc1nc(N2CCN(C(=O)[C@H](CCCCN)n3cc([C@@H](N)C(C)CC)nn3)CC2)nc(N2CCN(C(=O)[C@H](Cc3cc4ccccc4[nH]3)n3cc([C@@H](N)CC(C)C)nn3)CC2)n1 (some centres not stated)	47.7*	3.2	6.8	.
Cn1ccnc1C(=O)c1cc(SCC(=O)N2CCOCC2)nc2ccccc12	-20.6	1.2	1.0	-3.5
Cc1ccccc1C(=O)c1cccn1CC(=O)NCCCN1CCCCC1	5.1	.	.	.
O=C(O)CC(=O)Nc1ccc(Oc2ccc(C(F)(F)F)cn2)c(Cl)c1	-25.1	9.2*	-8.6	1.7
CC(=O)NC1=NN(C(C)=O)C(c2ccc(F)cc2)S1 (configuration not stated)	7.7	0.4	6.2	4.8
FC(F)(F)c1cc(N2CCNCC2)c2ccccc2n1	4.6	-2.6	-5.3	10.6
N=c1n(CCN2CCCC2)c2ccccc2n1CC(O)c1ccc(Cl)c(Cl)c1 (configuration not stated)	48.3*	0.5	2.7	-3.2
COCC(=O)OCC(=O)Nc1cc(C)c(C)cc1[N+](=O)[O-]	3.2	17.4*	-4.3	2.2
COC(=O)c1ccccc1NC(=O)Nc1cc(C)ccn1	1.5	0.0	-1.6	21.6
CCn1nc(C(=O)NNC(=O)CCOc2cc(C)ccc2C)c2ccccc2c1=O	-24.0	.	.	.
COc1ccc(-c2noc(Cc3ccccc3OC)n2)cc1	-10.6	8.9*	-1.4	9.5
CCNc1nc(SC(C)C(=O)Nc2ccccc2)nc(N(C)C)n1 (configuration not stated)	-20.0	-0.2	-6.0	8.0
Cc1ccccc1NS(=O)(=O)c1ccc(N2CCCC2=O)cc1	-7.1	10.4*	-6.9	-10.0
O=C1NC(c2ccc3c(c2)OCO3)Oc2ccccc21 (configuration not stated)	0.7	-1.1	-10.0	-0.7
SMILES	DNA FID counter	Wee1 stabilizer	RBBP9 inh	Rad51 HR inh
O=C(Nc1ccc(-c2nc3ccccc3o2)cc1)c1ccc2c(c1)OCO2	0.1	-2.7	0.3	87.2*
O=C(CCN1CCCCCC1)c1ccccc1	1.6	0.6	17.6*	0.7
C#CCOCCOCCOCCNc1nc(N2CCN(C(=O)[C@H]([C@@H](C)CC)n3cc(CCCN=C(N)N)nn3)CC2)nc(N2CCN(C(=O)[C@H]([C@@H](C)CC)n3cc(CCCN=C(N)N)nn3)CC2)n1	42.9*	-3.8	-2.4	-3.3
CC(=O)NN1C(=O)c2ccccc2NC1c1ccoc1 (configuration not stated)	-1.8	-3.8	-5.0	4.2
Cc1ccc(N(C(=O)c2csnn2)C(C(=O)NC2CCCC2)c2ccccn2)cc1 (configuration not stated)	-21.3	.	.	.
C#CCOCCOCCOCCNc1nc(N2CCN(C(=O)[C@H]([C@@H](C)CC)n3cc([C@@H](N)CC(C)C)nn3)CC2)nc(N2CCN(C(=O)[C@H](CCCCN)n3cc([C@@H](N)CC(C)C)nn3)CC2)n1	37.5*	5.7	0.9	-5.1
Cc1ccc(CNC(=O)c2cc3c(-c4ccc(Cl)cc4)nn(C)c3s2)o1	-5.4	9.6*	-41.7	4.7
COc1ccc(C(=O)N/N=C/c2ccccn2)cc1OC	-3.8	2.5	-7.8	-0.3
Cc1ccccc1-c1nn(-c2ccc(F)cc2F)cc1CNCCCN(C)C	42.2*	1.1	7.5	.
Cc1cc(C)c2c(NC(N)=S)n[nH]c2n1	-13.3	-0.3	-6.3	2.9
CC1CCC2(CC1)NC(=O)N(Cc1cc(=O)n3ccsc3n1)C2=O (configuration not stated)	-8.3	1.3	-1.3	-15.7
COc1ccc(N2CCN(c3nc(-c4cccs4)nc4ccccc34)CC2)cc1	-2.5	4.9	-3.0	.
CCN(CC)CCCNc1nc2cc(OC)c(OC)cc2c2nc(-c3ccccc3)nn12	50.5*	1.1	-9.0	38.5
CCN1/C(=C/C(C)=C/c2sc3ccccc3[n+]2CC)Sc2ccccc21	-35.5	-2.0	-160.6	81.4*
CCOC(=O)c1cc(CC)sc1/N=C/c1c(O)ccc2ccccc12	6.2	9.2*	-4.4	-43.5
O=C(O)Cn1cnc2scc(-c3cccs3)c2c1=O	-1.6	-3.3	0.3	.
CC1CC(C)CN(S(=O)(=O)c2ccccc2[N+](=O)[O-])C1 (configuration not stated)	-25.3	-0.8	-0.5	-4.6
COCCCNCCCOc1ccc(C(C)(C)c2ccccc2)cc1	7.5	-2.0	-2.8	1.2
CC(C)N1CCN(Cc2cccn2-c2cccnc2)CC1CCO (configuration not stated)	5.9	9.6*	-2.5	-2.9
